Measurements collected from several papers.
Target: Mitogen-activated protein kinase 10 (MAPK10, Homo sapiens, UniProt P53779)

| Compound | assay | setting | remaining binding [%] |
| --- | --- | --- | --- |
| CN(C)C(=O)Cn1cc(-c2nc([C@@](C)(c3ccc(-c4cnc(N)nc4)cc3)C3CC3)no2)cn1 | cell-free assay, competition with immobilised ligand | 1 µM | 94 |
| C[C@@H]1CN(c2ccc3ncc(-c4ccc5[nH]nc(C6CC6)c5c4)n3n2)C[C@H](C)O1 | binding, competition with immobilised ligand | 50 nM | 85 |
| CC1CCCN1c1nccc(-c2cnn3ncccc23)n1 (stereo not drawn) | binding | 1 µM | 79 |
| O=C(c1ccc(Nc2nccc(-c3cc4ccccc4s3)n2)cc1)N1CCC(N2CCCC2)CC1 | binding, competition with immobilised ligand | 1 µM | 12 |
| Nc1ncc2c(n1)-c1c([nH]c3ccc(C#CC4CC4)cc13)CCCC2 | binding, competition with immobilised ligand | 1 µM | 76 |
| F[C@@H]1CCN(c2nccc(-c3cnn4ncccc34)n2)C1 | binding | 1 µM | 87 |
| O=C(N[C@H]1CCCCC/C=C\C2C[C@@]2(C(=O)O)NC(=O)[C@@H]2C[C@@H](Oc3ccncc3)CN2C1=O)OC1CCCC1 (stereo partly drawn) | binding, competition with immobilised ligand | 1 µM | 81 |
| O=C(NCCCN1CCOCC1)c1ccc(Nc2ncc(Cl)c(-c3ccc(Cl)s3)n2)cc1 | binding, competition with immobilised ligand | 1 µM | 4.7 |
| CC1=C(C#N)[C@@H](c2ccc3[nH]nc(C)c3c2)C(C#N)=C(c2ccc(Cl)cc2)N1 | cell-free assay, competition with immobilised ligand | 1 µM | 68.8 |
| FC(F)(F)Oc1cccc(-c2cnc3ccc(-c4ccncc4)nn23)c1 | cell-free assay, competition with immobilised ligand | 5 µM | 65 |
| c1cncc(-c2cccc(Nc3nccc(NC4CCCCC4)n3)c2)c1 | binding, competition with immobilised ligand | 10 µM | 51 |
| CO[C@H]1CC[C@H](CNc2ccc(S(=O)(=O)NC(=O)c3ccc(N4CCN(CC5=C(c6ccc(Cl)cc6)CC(C)(C)CC5)CC4)cc3Oc3cnc4[nH]ccc4c3)cc2[N+](=O)[O-])CC1 | cell-free assay, competition with immobilised ligand | 1 µM | 77 |
| O=C(Nc1c[nH]nc1C(=O)NC1CCNCC1)c1cc(F)cc(F)c1 | binding, competition with immobilised ligand | 1 µM | 100 |
| Cc1cnn2ncc(-c3ccnc(N(C)C)n3)c2c1 | binding | 1 µM | 71 |
| Cc1nc(N2CC[C@@H](O)C2)ncc1-c1cc(C(F)(F)F)cc2[nH]ncc12 | binding, competition with immobilised ligand | 1 µM | 72 |
| CN(CCCC(F)(F)F)c1nccc(-c2cnn3ncccc23)n1 | binding | 1 µM | 97 |
| CCN1CCN(Cc2ccc(C(=O)Nc3ccc(C)c(Oc4ccc5c(c4)CC(=O)N5)c3)cc2C(F)(F)F)CC1 | binding, competition with immobilised ligand | 1 µM | 81 |
| N[C@@H]1CCN(c2nccc(-c3cnn4ncccc34)n2)C1 | binding | 1 µM | 52 |
| COc1cnc(Nc2cccc(S(N)(=O)=O)c2)nc1N1CCN(c2ccccc2)CC1 | binding, competition with immobilised ligand | 1 µM | 83 |
| Cc1cnc(Nc2ccc(C(=O)N3CCC(N4CCCC4)CC3)cc2)nc1-c1cc2ccccc2s1 | binding, competition with immobilised ligand | 1 µM | 8.6 |
| O=C1CCc2cc(Nc3cc(OC4CCOCC4)c([N+](=O)[O-])cc3Cl)ccc2N1 | cell-free assay, competition with immobilised ligand | 1 µM | 98 |
| C[C@H]1CCN(c2nccc(-c3cnn4ncccc34)n2)C1 | binding | 1 µM | 32 |
| Cc1noc([C@H]2C[C@@H](c3ccc(C(F)(F)F)cc3)CN(C(=O)N3CCS(=O)(=O)C3)C2)n1 | cell-free assay, competition with immobilised ligand | 1 µM | 88 |
| CN(C)c1nccc(-c2cnc3ncccn23)n1 | binding | 1 µM | 70 |
